# From ChEMBL document CHEMBL1129607, “Paracyclophanes: a novel class of water-soluble inhibitors of HIV proteinase” (J Med Chem, 1996)
# How the values were obtained:
# [1] = tested on: Human immunodeficiency virus 1; assay: Antiviral activity against HIV-1 IIIB induced cytopathic effect in de novo infected MT-4 cells; type: functional, organism-based; conditions: Human immunodeficiency virus 1, MT4
# Summary of the method: (§1)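 MT4 cells were infected de novo with HIV-1 IIIB or HIV-2 EHO, and compound was added after adsorption. Mock-infected cells were run in parallel. After 5 days, viability was read spectrophotometrically by in situ MTT reduction.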
# [2] = target: T1, Human immunodeficiency virus type 1 protease (Human immunodeficiency virus 1, UniProt Q72874); assay: Inhibition of HIV-1 proteinase was assayed in infected MT-4 cells; type: cell-based, MT4
# MT4 [3] = assay: Antiviral activity for inhibition of HIV-2 proteinase was assayed in infected MT-4 cells; type: functional, cell-based; conditions: Homo sapiens
# Cathepsin D = Cathepsin D (Homo sapiens, UniProt P07339); assay: The compound was tested for inhibition of Human Cathepsin D
# Cathepsin D, sequence (P07339 65-162 limits assumed): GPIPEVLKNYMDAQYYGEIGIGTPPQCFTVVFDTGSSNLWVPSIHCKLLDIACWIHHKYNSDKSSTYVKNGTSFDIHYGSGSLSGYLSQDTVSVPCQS
# Cathepsin D, sequence (P07339 169-412 limits assumed): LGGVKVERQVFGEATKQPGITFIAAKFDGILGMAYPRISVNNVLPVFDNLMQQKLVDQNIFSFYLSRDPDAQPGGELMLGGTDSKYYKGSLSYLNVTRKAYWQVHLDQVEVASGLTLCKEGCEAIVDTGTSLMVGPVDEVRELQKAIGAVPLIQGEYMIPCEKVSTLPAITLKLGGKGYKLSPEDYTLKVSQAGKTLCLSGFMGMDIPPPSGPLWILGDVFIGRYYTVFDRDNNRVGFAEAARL
# [4] = Area Under Curve was measured by ploting the graph between concentration verses time; type: ADME
# Summary of the method: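 Female Balb/c mice (n = 2 per time point) were fasted 24 h before and throughout the study, with water ad libitum. Compound was given by oral gavage at 125 mg/kg in a microemulsion formulation. Plasma levels were measured by solid-phase extraction and HPLC.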
# [5] = Inhibitory concentration against HIV-1 strain IIIB infected T4 lymphocytes; type: functional, cell-based
# Summary of the method: (§2)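 T4-lymphocytes were purified from healthy donor human […] and stimulated with PHA. Cells were infected with HIV-1 IIIB or HIV-2 MS and kept in IL-2 medium. Compound was added after stimulation and virus adsorption. Every 3-4 days, half the supernatant was replaced with fresh IL-2 medium containing compound.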
# [6] = Inhibitory concentration against HIV-2 strain MS infected T4 lymphocytes; type: functional, cell-based; summary of the method: as §2
# [7] = Aqueous solubility in phosphate buffer of pH 7.4
# MT4 [8] = assay: Antiviral activity against HIV-2 induced cytopathic effect in de novo infected MT-4 cells; type: functional, cell-based; conditions: Homo sapiens; summary of the method: as §1
# [9] = target: T1, Human immunodeficiency virus type 1 protease; assay: Compound was tested for inhibition of HIV-1 protease was assayed in infected MT-4 cells; type: cell-based, MT4
SMILES,IC50 [1] [nM],Ki [2] [nM],also measured
CC(C)[C@H](NC(=O)OCc1ccccc1)C(=O)N[C@@H](Cc1ccccc1)[C@@H](O)[C@H]1NCc2ccc(cc2)OCCOCCOCCOCCNC(=O)[C@H](C(C)C)NC1=O,52,–,–
CC(C)[C@H](NC(=O)OCc1ccccc1)C(=O)N[C@@H](Cc1ccccc1)[C@@H](O)[C@H]1NCc2cccc(c2)OCCOCCOCCNC(=O)[C@H](C(C)C)NC1=O,211,7.7,–
CC(C)[C@@H]1NC(=O)[C@@H]([C@H](O)[C@H](Cc2ccccc2)NC(=O)OC(C)(C)C)NCc2ccc(cc2)OCCOCCOCCOCCNC1=O,1170,23.2,–
CC(C)[C@@H]1NC(=O)[C@@H]([C@H](O)[C@H](Cc2ccccc2)NC(=O)OC(C)(C)C)NCc2ccc(cc2)OCCOCCNC1=O,450,14,–
CC(C)[C@H](NC(=O)OCc1ccccc1)C(=O)N[C@@H](Cc1ccccc1)[C@@H](O)[C@H]1NCc2ccc(cc2)OCCCCNC(=O)[C@H](C(C)C)NC1=O,27,–,–
CC(C)[C@@H]1NC(=O)[C@@H]([C@H](O)[C@H](Cc2ccccc2)NC(=O)O[C@H]2CCOC2)NCc2ccc(cc2)OCCOCCOCCNC1=O,198,–,–
CC(C)[C@H](NC(=O)OCc1ccccc1)C(=O)N[C@@H](Cc1ccccc1)[C@@H](O)[C@H]1NCc2ccc(cc2)OCCOCCOCCNC(=O)[C@H](C(C)C)NC1=O,16,6.9,IC50 (MT4 [3]): 37 nM; IC50 (Cathepsin D): > 10000 nM; AUC [4]: < 0.4 µM·h; IC50 [5]: 3.1 nM; IC50 [6]: 17 nM
CC(C)[C@@H]1NC(=O)[C@@H]([C@H](O)[C@H](Cc2ccccc2)NC(=O)OC(C)(C)C)NCc2cccc(c2)OCCOCCOCCNC1=O,3000,208,–
CC(C)[C@@H]1NC(=O)[C@@H]([C@H](O)[C@H](Cc2ccccc2)NC(=O)[C@@H](NC(=O)OCc2ccccc2)C(C)(C)C)NCc2ccc(cc2)OCCOCCNC1=O,15,8,IC50 (Cathepsin D): > 10000 nM; AUC [4]: 4.7 µM·h
COc1ccc(CN[C@@H](C(=O)N[C@H](C(=O)NCc2nc3ccccc3[nH]2)C(C)C)[C@H](O)[C@H](Cc2ccccc2)NC(=O)[C@@H](NC(=O)OCc2ccccc2)C(C)C)cc1,29,–,AUC [4]: < 0.4 µM·h; solubility [7]: < 10 µM
CC(C)[C@@H]1NC(=O)[C@@H]([C@H](O)[C@H](Cc2ccccc2)NC(=O)O[C@H]2CCOC2)NCc2ccc(cc2)OCCOCCNC1=O,157,8.2,–
CC(C)[C@H](NC(=O)OCc1ccccc1)C(=O)N[C@@H](Cc1ccccc1)[C@@H](O)[C@H]1NCc2ccc(cc2)OCCOCCNC(=O)[C@H](C(C)C)NC1=O,21,7.9,IC50 (Cathepsin D): > 10000 nM
CC(C)[C@@H]1NC(=O)[C@@H]([C@H](O)[C@H](Cc2ccccc2)NC(=O)OC(C)(C)C)NCc2ccc(cc2)OCCOCCOCCNC1=O,169,–,–
CC(C)[C@H](NC(=O)OCc1ccccc1)C(=O)N[C@@H](Cc1ccccc1)[C@@H](O)[C@H]1NCc2cccc(c2)OCCOCCNC(=O)[C@H](C(C)C)NC1=O,60,–,–
CC(C)[C@@H]1NC(=O)[C@@H]([C@H](O)[C@H](Cc2ccccc2)NC(=O)OC(C)(C)C)NCc2cccc(c2)OCCOCCNC1=O,935,–,–
CC(C)[C@@H]1NC(=O)[C@@H]([C@H](O)[C@H](Cc2ccccc2)NC(=O)[C@@H](NC(=O)CSc2nncn2C)C(C)(C)C)NCc2ccc(cc2)OCCOCCNC1=O,> 3000,11.1,solubility [7]: 1710 µM
COc1ccc(CN[C@@H](C(=O)N[C@@H]2c3ccccc3C[C@H]2O)[C@H](O)[C@H](Cc2ccccc2)NC(=O)[C@@H](NC(=O)OCc2ccccc2)C(C)C)cc1,242,–,IC50 (Cathepsin D): > 10000 nM; AUC [4]: 82.5 µM·h; solubility [7]: < 10 µM; IC50 (MT4 [8]): 843 nM; Ki [9]: 9.5 nM
CC(C)[C@@H]1NC(=O)[C@@H]([C@H](O)[C@H](Cc2ccccc2)NC(=O)OC(C)(C)C)NCc2ccc(cc2)OCCCCNC1=O,1810,–,Ki [9]: 17 nM
CC(C)[C@@H]1NC(=O)[C@@H]([C@H](O)[C@H](Cc2ccccc2)NC(=O)OC(C)(C)C)NCc2cccc(c2)OCCCCNC1=O,335,–,–
CC(C)[C@H](NC(=O)OCc1ccccc1)C(=O)N[C@@H](Cc1ccccc1)[C@@H](O)[C@H]1NCc2cccc(c2)OCCCCNC(=O)[C@H](C(C)C)NC1=O,29,–,–
